In ChEMBL document CHEMBL3046087, “Aminomethylphosphonic acid accumulation in plant species treated with glyphosate” (J Agric Food Chem, 2008):

Assays:
Lolium multiflorum [1] = assay: Induction of shikimate accumulation in Lolium multiflorum (Italian ryegrass) at growth inhibition I50 level rate measured 7 days post treatment (reference value: 904 ug/g tissue); type: functional
Method in brief: (§1)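 Plants were sprayed in the greenhouse at each species' I50 rate, with Tween 20 controls. Shoots were harvested at 7 DAT and rinsed free of surface glyphosate. Shikimic acid was measured by HPLC on a C18 column after 0.45 µm filtration, with 100 µL injected, isocratic 98% H2O (pH 3.0)/2% MeOH, at 1 mL flow.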

Zea mays [2] = assay: Induction of shikimate accumulation in non glyphosate-resistant Zea mays (maize) at growth inhibition I50 level rate measured 7 days post treatment (reference value: 161 ug/g tissue); type: functional
Zea mays [3] = assay: Induction of shikimate accumulation in glyphosate-resistant Zea mays (maize) at growth inhibition I50 level rate measured 7 days post treatment (reference value: 241 ug/g tissue); type: functional; method in brief: as §1
Abutilon theophrasti [4] = assay: Induction of shikimate accumulation in Abutilon theophrasti (velvetleaf) at growth inhibition I50 level rate measured 7 days post treatment (reference value: 2 ug/g tissue); type: functional; method in brief: as §1
Erigeron canadensis [5] = assay: Induction of shikimate accumulation in Conyza canadensis (horseweed) at growth inhibition I50 level rate measured 7 days post treatment (reference value: 251 ug/g tissue); type: functional; method in brief: as §1
[6] = test system: Pueraria montana var. lobata; assay: Induction of shikimate accumulation in Pueraria montana var. lobata ( kudzu) at growth inhibition I50 level rate measured 7 days post treatment (reference value: 188 ug/g tissue); type: functional; method in brief: as §1
Desmanthus illinoensis [7] = assay: Induction of shikimate accumulation in Desmanthus illinoensis (Illinois bundleflower) at growth inhibition I50 level rate measured 7 days post treatment (reference value: 21 ug/g tissue); type: functional
Senna occidentalis [8] = assay: Induction of shikimate accumulation in Senna occidentalis (coffee senna) at growth inhibition I50 level rate measured 7 days post treatment (reference value: 277 ug/g tissue); type: functional; method in brief: as §1
Sesbania herbacea [9] = assay: Induction of shikimate accumulation in Sesbania herbacea at growth inhibition I50 level rate measured 7 days post treatment (reference value: 266 ug/g tissue); type: functional; method in brief: as §1
Senna obtusifolia [10] = assay: Induction of shikimate accumulation in Senna obtusifolia (sicklepod) at growth inhibition I50 level rate measured 7 days post treatment (reference value: 348 ug/g tissue); type: functional; method in brief: as §1
Glycine max [11] = assay: Induction of shikimate accumulation in glyphosate-resistant Glycine max (soybean) at growth inhibition I50 level rate measured 7 days post treatment (reference value: 65 ug/g tissue); type: functional; method in brief: as §1
Glycine max [12] = assay: Induction of shikimate accumulation in non glyphosate-resistant Glycine max (soybean) at growth inhibition I50 level rate measured 7 days post treatment (reference value: 27 ug/g tissue); type: functional; method in brief: as §1
Vigna unguiculata [13] = assay: Induction of shikimate accumulation in Vigna unguiculata (cowpea) at growth inhibition I50 level rate measured 7 days post treatment (reference value: 64 ug/g tissue); type: functional; method in brief: as §1
Erigeron canadensis [14] = assay: Ratio of compound to AMPA level in Conyza canadensis (horseweed) at growth inhibition I50 level rate measured 7 days post treatment; type: organism-based; conditions: in vivo, 168 h
Method in brief: (§2)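 Greenhouse plants (28/22 °C, 13 h photoperiod) were sprayed at each species' I50 rate with Tween 20 controls. Shoots were clipped 7 DAT and washed free of surface herbicide. Pooled ground tissue (1 g) was extracted twice with water under sonication. Extracts were derivatized with heptafluorobutanol/trifluoroacetic anhydride (90 °C, 1 h). Glyphosate and AMPA were quantified by GC-MS against derivatized standard curves, in duplicate.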

[15] = test system: Pueraria montana var. lobata; assay: Ratio of compound to AMPA level in Pueraria montana var. lobata ( kudzu) at growth inhibition I50 level rate measured 7 days post treatment; type: organism-based; conditions: in vivo, 168 h; method in brief: as §2
Senna occidentalis [16] = assay: Ratio of compound to AMPA level in Senna occidentalis (coffee senna) at growth inhibition I50 level rate measured 7 days post treatment; type: organism-based; conditions: in vivo, 168 h; method in brief: as §2
Desmanthus illinoensis [17] = assay: Ratio of compound to AMPA level in Desmanthus illinoensis (Illinois bundleflower) at growth inhibition I50 level rate measured 7 days post treatment; type: organism-based; conditions: in vivo, 168 h; method in brief: as §2
Senna obtusifolia [18] = assay: Ratio of compound to AMPA level in Senna obtusifolia (sicklepod) at growth inhibition I50 level rate measured 7 days post treatment; type: organism-based; conditions: in vivo, 168 h; method in brief: as §2
Glycine max [19] = assay: Ratio of compound to AMPA level in non glyphosate-resistant Glycine max (soybean) at growth inhibition I50 level rate measured 7 days post treatment; type: organism-based; conditions: in vivo, 168 h; method in brief: as §2
Vigna unguiculata [20] = assay: Ratio of compound to AMPA level in Vigna unguiculata (cowpea) at growth inhibition I50 level rate measured 7 days post treatment; type: organism-based; conditions: in vivo, 168 h; method in brief: as §2
Glycine max [21] = assay: Ratio of compound to AMPA level in glyphosate-resistant Glycine max (soybean) at growth inhibition I50 level rate measured 7 days post treatment; type: organism-based; conditions: in vivo, 168 h; method in brief: as §2
Zea mays [22] = assay: Drug level in non glyphosate-resistant Zea mays (maize) assessed as AMPA level at growth inhibition I50 level rate measured 7 days post treatment; type: organism-based; conditions: in vivo, 168 h, BLD = below limit of detection
Method in brief: (§3)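 Greenhouse plants (28/22 °C, 13 h photoperiod) were sprayed with glyphosate at each species' I50 rate, with Tween 20-treated controls. Shoots were cut at 7 DAT and rinsed to remove surface herbicide. Pooled ground tissue (1 g) was water-extracted twice with sonication, acidified, and washed with methylene chloride. Extracts were derivatized with heptafluorobutanol/TFAA (90 °C, 1 h) and measured by GC-MS against derivatized standards, in duplicate.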

Lolium multiflorum [23] = assay: Drug level in Lolium multiflorum (Italian ryegrass) assessed as AMPA level at growth inhibition I50 level rate measured 7 days post treatment; type: organism-based; conditions: in vivo, 168 h, BLD = below limit of detection; method in brief: as §3
Erigeron canadensis [24] = assay: Drug level in Conyza canadensis (horseweed) assessed as AMPA level at growth inhibition I50 level rate measured 7 days post treatment; type: organism-based; conditions: in vivo, 168 h; method in brief: as §3
Zea mays [25] = assay: Drug level in glyphosate-resistant Zea mays (maize) assessed as AMPA level at growth inhibition I50 level rate measured 7 days post treatment; type: organism-based; conditions: in vivo, 168 h, BLD = below limit of detection; method in brief: as §3
Abutilon theophrasti [26] = assay: Drug level in Abutilon theophrasti (velvetleaf) assessed as AMPA level at growth inhibition I50 level rate measured 7 days post treatment; type: organism-based; conditions: in vivo, 168 h, BLD = below limit of detection; method in brief: as §3
[27] = test system: Pueraria montana var. lobata; assay: Drug level in Pueraria montana var. lobata ( kudzu) assessed as AMPA level at growth inhibition I50 level rate measured 7 days post treatment; type: organism-based; conditions: in vivo, 168 h; method in brief: as §3
Desmanthus illinoensis [28] = assay: Drug level in Desmanthus illinoensis (Illinois bundleflower) assessed as AMPA level at growth inhibition I50 level rate measured 7 days post treatment; type: organism-based; conditions: in vivo, 168 h; method in brief: as §3
Sesbania herbacea [29] = assay: Drug level in Sesbania herbacea assessed as AMPA level at growth inhibition I50 level rate measured 7 days post treatment; type: organism-based; conditions: in vivo, 168 h, BLD = below limit of detection; method in brief: as §3
Senna obtusifolia [30] = assay: Drug level in Senna obtusifolia (sicklepod) assessed as AMPA level at growth inhibition I50 level rate measured 7 days post treatment; type: organism-based; conditions: in vivo, 168 h; method in brief: as §3

`O=C(O)CNCP(=O)(O)O` [GLYPHOSATE] gave an Activity (Lolium multiflorum [1]) of 6701 µg/g, an Activity (Zea mays [2]) of 149 µg/g and an Activity (Zea mays [3]) of 245 µg/g. For the same compound, the Activity (Abutilon theophrasti [4]) was 159 µg/g, the Activity (Erigeron canadensis [5]) was 9101 µg/g and the Activity [6] was 8915 µg/g. The Activity (Desmanthus illinoensis [7]) was 668 µg/g, the Activity (Senna occidentalis [8]) was 686 µg/g and the Activity (Sesbania herbacea [9]) was 6828 µg/g. It also gave an Activity (Senna obtusifolia [10]) of 1092 µg/g, an Activity (Glycine max [11]) of 53 µg/g and an Activity (Glycine max [12]) of 15251 µg/g. The Activity (Vigna unguiculata [13]) was 16530 µg/g, the Ratio (Erigeron canadensis [14]) was 84 and the Ratio [15] was 19. It also gave a Ratio (Senna occidentalis [16]) of 21, a Ratio (Desmanthus illinoensis [17]) of 2 and a Ratio (Senna obtusifolia [18]) of 4. The Ratio (Glycine max [19]) was 38, the Ratio (Vigna unguiculata [20]) was 6 and the Ratio (Glycine max [21]) was 49. For the same compound, the Drug uptake (Zea mays [22]) was “BLD”, the Drug uptake (Lolium multiflorum [23]) was “BLD” and the Drug uptake (Erigeron canadensis [24]) was 314 ng/g. For the same compound, the Drug uptake (Zea mays [25]) was “BLD”, the Drug uptake (Abutilon theophrasti [26]) was “BLD” and the Drug uptake [27] was 297 ng/g. The Drug uptake (Desmanthus illinoensis [28]) was 1513 ng/g, the Drug uptake (Sesbania herbacea [29]) was “BLD” and the Drug uptake (Senna obtusifolia [30]) was 1834 ng/g.
